Measurements from ChEMBL document CHEMBL1157557, “Synthesis and evaluation of 1,4-diphenylbutadiene derivatives as inhibitors of plasminogen activator inhibitor-1 (PAI-1) production” (Bioorg Med Chem, 2010).

Columns and labels:
[1] = species: Bos taurus; test: Inhibition of LPS-induced plasminogen activator inhibitor-1 production in BCAEC assessed as relative inhibitory potency in BCAEC at 1 uM after 24 hrs by ELISA relative to T-686; assay type: functional
Summary of the method: (§1)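 Bovine endothelial cells (BCaEs, passages 8–9) grown to confluence in E'MEM with 10% FCS, then serum-starved 24 h. Compound added (10 µM […]; 1 µM LPS-induced, 2 µM TGF-β-induced) with or without LPS 1 µg/ml or TGF-β 0.3 ng/ml. After 24 h, conditioned medium cleared by centrifugation (3000 rpm, 10 min, 4 °C) and PAI-1 antigen measured by specific ELISA; activity expressed relative to T-686 reference.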

[2] = species: Bos taurus; test: Inhibition of TGF-beta-induced plasminogen activator inhibitor-1 production in BCAEC assessed as relative inhibitory potency in BCAEC at 2 uM after 24 hrs by ELISA relative to T-686; assay type: functional; summary of the method: as §1
[3] = Metabolic stability in dog blood assessed as compound remaining after 1 hr by HPLC analysis; assay type: ADME, tissue-based, Canis lupus familiaris; details: read-out: Stability
Summary of the method: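 Stock (100 µg/ml in acetonitrile) diluted tenfold with saline; 0.3 ml added to 3 ml heparinized dog blood prewarmed to 37 °C and incubated at 37 °C. After 1 h plasma separated with diethyl ether by centrifugation and parent level determined by HPLC; reported as % remaining.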

[4] = Aqueous solubility in water; assay type: physicochemical
[5] = Oral bioavailability in dog; assay type: ADME, organism-based, Canis lupus familiaris; details: in vivo
[6] = Photostability assessed as compound remaining by HPLC analysis; assay type: physicochemical
Summary of the method: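 Stock (100 µg/ml in acetonitrile) 0.1 ml mixed with 0.9 ml 0.1 N HCl; kept at room temperature 24 h under room light or foil-protected. Read-out as % compound remaining.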

[7] = species: Rattus norvegicus; test: Genotoxicity in rat assessed as chromosomal aberration; assay type: toxicity, organism-based; details: in vivo
[8] = species: Bos taurus; test: Inhibition of LPS-induced plasminogen activator inhibitor-1 production assessed as relative inhibitory potency in BCAEC at 10 uM after 24 hrs by ELISA relative to T-686; assay type: functional; summary of the method: as §1
[9] = Inhibition of LPS-induced plasminogen activator inhibitor-1 production in BCAEC after 24 hrs by ELISA; assay type: functional, Bos taurus
Summary of the method: (§2)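 BCaEs (passages 8–9) confluent in E'MEM/10% FCS, serum-starved 24 h, then exposed to compound with LPS (1 µg/ml) or TGF-β (0.3 ng/ml) for 24 h. Medium centrifuged at 3000 rpm, 10 min, 4 °C, and PAI-1 antigen quantified by specific ELISA.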

[10] = Inhibition of TGF-beta-induced plasminogen activator inhibitor-1 production in BCAEC after 24 hrs by ELISA; assay type: functional, Bos taurus; summary of the method: as §2
[11] = tested on: Rattus norvegicus; test: Toxicity in rat assessed as decrease in locomotor activity at 300 mg/kg, po; details: in vivo
[12] = tested on: Rattus norvegicus; test: Antithrombotic activity in po dosed rat venous thrombosis model assessed as decrease in thrombus weight administered QD for 8 consecutive days measured after 2 hrs of last dose; assay type: functional
Summary of the method: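 Rats were dosed orally once daily for 8 days at 0.3, 1 and 3 mg/kg, with vehicle controls. They were anaesthetised with Nembutal 50 mg/kg ip, and all vena cava branches between the left renal vein and the bifurcation were ligated. 2 h after the last dose, 0.1 ml of 1:10 diluted rabbit brain thromboplastin was injected into the penile dorsal vein. Thrombus dry weight was measured.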

[13] = tested on: Rattus norvegicus; test: Toxicity in po dosed rat assessed as increase in bleeding time administered QD for 8 consecutive days measured after 2 hrs of last dose by tail incision bleeding time test; assay type: organism-based; details: in vivo
Summary of the method: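 Rats were dosed orally once daily for 8 days at 10, 30 and 100 mg/kg, with vehicle controls. Under Nembutal anaesthesia (50 mg/kg ip), 2 h after the last dose, a 2 mm deep incision was made 3.5 cm from the tail tip. Blood was blotted onto filter paper every 30 s, and bleeding time was taken as the time until no blood appeared.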

[14] = Therapeutic index, ratio of ED100 for increase in bleeding time in po dosed rat to ED50 for decrease in thrombus weight in po dosed rat venous thrombosis model; assay type: organism-based; details: in vivo, read-out: TI
Summary of the method: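 ED100 for prolonged bleeding time (tail incision, oral, daily for 8 days) was divided by ED50 for thrombus weight reduction in the venous thrombosis model (oral, daily for 8 days; ligated vena cava, thromboplastin injected 2 h after the last dose, thrombus dry weight).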

[15] = tested on: Rattus norvegicus; test: Antithrombotic activity in rat arterio-venous shunt model of thrombosis assessed as inhibition of thrombus formation at 10 mg/kg, po QD for 8 consecutive days measured after 2 hrs of last dose; assay type: functional
Summary of the method: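 Rats given test article orally 10 mg/kg once daily for 8 days, controls vehicle. Under Nembutal (50 mg/kg ip), a saline-filled polyethylene tube holding silk thread was placed from the right carotid artery to the left jugular vein. Two hours after the last dose the clamp was released, blood perfused 30 min, and wet weight of thread-bound thrombus taken.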

| bioavailability [5] [%] | Stability [6] [%] | SMILES | Activity [1] | Activity [2] | Activity [7] | other results |
| --- | --- | --- | --- | --- | --- | --- |
| 18 | 38 | COc1cc(OC)cc(/C(C)=C2\C(=O)N(Cc3ccncc3)C(=O)\C2=C\c2ccccc2)c1.Cl | 1.8 | 1.4 | Non-toxic | remaining at 1 h [3]: 60%; solubility [4]: 111 µg/mL |
| – | – | COC(=O)C(=C/c1cc(OC)c(OC)c(OC)c1)/C(=C\c1ccccc1)C(N)=O | – | – | – | Activity [8]: 0.9 |
| – | – | COC(=O)C(=C/c1cc(OC)c(OC)c(OC)c1)/C(=C/c1ccccc1)C(N)=O | – | – | – | Activity [8]: 0.7 |
| 3 | 12 | COc1cc(/C=C2/C(=O)NC(=O)/C2=C/c2ccccc2)cc(OC)c1OC | – | – | Toxic | IC50 [9]: 900 nM; IC50 [10]: 4300 nM |
| 28 | 96 | COC(=O)C(=C(/C)c1cc(OC)cc(OC)c1)/C(=C\c1ccccc1)C(=O)NCc1ccncc1.Cl | 2.1 | 1.9 | Toxic | – |
| 78 | 97 | COC(=O)C(=C(/C)c1cc(OC)cc(OC)c1)/C(=C\c1ccncc1)C(N)=O.Cl | 1.5 | 1.1 | Toxic | – |
| – | – | COC(=O)C(/C(=C\c1ccccc1)C(N)=O)=C(\C)c1cc(OC)c(OC)c(OC)c1 | – | – | – | Activity [8]: 0.3 |
| – | – | COC(=O)C(=C/c1cc(OC)c(OC)c(OC)c1)/C(C(N)=O)=C(/C)c1ccccc1 | – | – | – | Activity [8]: 0.2 |
| 52 | 85 | COC(=O)C(=C(/C)c1cc(OC)cc(OC)c1)/C(=C\c1ccccc1)C(=O)Nc1ccncc1.Cl | 1.8 | 1.1 | Non-toxic | Activity [11]: Toxic |
| – | – | COC(=O)C(=C(/C)c1cc(OC)cc(OC)c1)/C(=C\c1ccccc1)C(=O)O | 0.4 | 0.3 | – | – |
| 17 | 88 | COC(=O)C(=C(/C)c1cc(OC)cc(OC)c1)/C(=C\c1ccccc1)C(=O)Nc1cccnc1.Cl | 2.2 | 1.1 | – | – |
| – | – | COC(=O)C(=C(/C)c1cc(OC)cc(OC)c1)/C(=C\c1ccccc1)C(=O)Nn1cnnc1 | 0.6 | – | – | – |
| – | 47 | COc1cc(OC)cc(/C(C)=C2\C(=O)N(Cc3cccnc3)C(=O)\C2=C\c2ccccc2)c1.Cl | 1 | 1.4 | – | remaining at 1 h [3]: 65%; solubility [4]: 38 µg/mL |
| 9 | 91 | COC(=O)C(=C(/C)c1cc(OC)c(OC)c(OC)c1)/C(=C\c1ccccc1)C(N)=O | 1.5 | 0.7 | Non-toxic | Activity [8]: 1 |
| – | – | COC(=O)C(=C(/C)c1cc(OC)cc(OC)c1)/C(=C\c1cccnc1)C(N)=O | 0.8 | 1.2 | – | – |
| – | – | CC(=O)CC(c1ccccc1)c1c(O)c2ccccc2oc1=O (configuration not stated) [WARFARIN] | – | – | – | ED50 [12]: 0.1 mg/kg/day; ED100 [13]: 0.2 mg/kg/day; selectivity ratio [14]: 2 |
| – | – | COC(=O)C(=C(/C)c1cc(OC)cc(OC)c1)/C(=C\c1ccccc1)C(=O)Nc1ncccn1 | 0.1 | – | – | – |
| – | – | COC(=O)C(=C\c1cc(OC)c(OC)c(OC)c1)/C(=C\c1ccccc1)C(N)=O | – | – | – | Activity [8]: 0.7 |
| – | – | COC(=O)C(=C/c1cc(OC)c(OC)c(OC)c1)/C(C(N)=O)=C(\C)c1ccccc1 | – | – | – | Activity [8]: 0.3 |
| 49 | 91 | COC(=O)C(=C(/C)c1cc(OC)cc(OC)c1)/C(=C\c1ccccc1)C(=O)NN1CCN(C)CC1.Cl | 1.5 | 0.9 | Non-toxic | solubility [4]: > 4000 µg/mL; inhibition in vivo at 10 mg/kg [15]: 22%; ED50 [12]: 0.8 mg/kg/day; ED100 [13]: > 100 mg/kg/day; selectivity ratio [14]: > 125; Activity [11]: Non-toxic |
| – | – | COC(=O)C(=C(/C)c1cc(OC)cc(OC)c1)/C(=C\c1ccccc1)C(=O)NC1CCN(C)CC1 | 0.8 | < 0.1 | – | – |
| – | – | COC(=O)C(=C(/C)c1cc(OC)cc(OC)c1)/C(=C\c1ccccc1)C(=O)Nc1cccc2cccnc12 | 0.4 | – | – | – |
| – | – | COC(=O)C(=C(/C)c1cc(OC)cc(OC)c1)/C(=C\c1ccccc1)C(=O)Nc1nnn[nH]1 | 0.1 | – | – | – |
| – | – | COC(=O)C(=C(/C)c1cc(OC)cc(OC)c1)/C(=C\c1ccccc1)C(=O)N1CCN(C)CC1 | 0.3 | 0.3 | – | – |
| – | – | COC(=O)C(=C(/C)c1cc(OC)cc(OC)c1)/C(=C\c1ccccc1)C(=O)NN1CC[N+](C)([O-])CC1 | 0.2 | – | – | – |
| 21 | 90 | COC(=O)C(=C(/C)c1cc(OC)cc(OC)c1)/C(=C\c1ccccc1)C(=O)NCc1cccnc1.Cl | 1.3 | 1.8 | Non-toxic | Activity [11]: Toxic |
